In ChEMBL document CHEMBL1240414, “Synthesis and anticonvulsant activity of new 6-methyl-1-substituted-4,6-diazaspiro[2.4]heptane-5,7-diones” (Eur J Med Chem, 2010):
Activity calls are given as the source filed them.

Legend:
Mus musculus [1] = test: Anticonvulsant activity in Kunming mouse assessed as protection against maximal electroshock-induced seizures at 30 mg/kg, ip after 0.5 hrs; format: functional, organism-based; design: dose 30 mg/kg
Mus musculus [2] = test: Anticonvulsant activity in Kunming mouse assessed as protection against subcutaneous pentylenetetrazole-induced seizures at 30 mg/kg, ip after 4 hrs; format: functional, organism-based; design: dose 30 mg/kg
Outline: (§1)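 Male Kunming mice (20 ± 2.0 g) received the compound ip as a suspension in 0.5% methylcellulose at 30, 100 or 300 mg/kg, one to four mice per dose. Pentylenetetrazole in 0.9% saline was given sc at 0.5 h and 4.0 h after dosing. Protection meant no threshold seizure (one clonic spasm episode of at least 5 s). Scored as protected/tested.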

Mus musculus [3] = test: Neurotoxicity in Kunming mouse assessed as minimum motor impairment at 30 mg/kg, ip after 0.5 hrs by rotarod test; format: toxicity, organism-based; design: dose 30 mg/kg, route intraperitoneal; settings: in vivo
Outline: (§2)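 Rotorod neurotoxicity in male Kunming mice (20 ± 2.0 g) given ip doses of 30, 100 or 300 mg/kg as a suspension in 0.5% methylcellulose, one to four mice per dose. Motor impairment was examined at 0.5 h and 4.0 h after injection. Reported as number of animals showing toxicity/number tested.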

Mus musculus [4] = test: Anticonvulsant activity in Kunming mouse assessed as protection against maximal electroshock-induced seizures at 300 mg/kg, ip after 4 hrs; format: functional, organism-based; design: dose 300 mg/kg
Mus musculus [5] = test: Anticonvulsant activity in Kunming mouse assessed as protection against maximal electroshock-induced seizures at 30 mg/kg, ip after 4 hrs; format: functional, organism-based; design: dose 30 mg/kg
Mus musculus [6] = test: Anticonvulsant activity in Kunming mouse assessed as protection against maximal electroshock-induced seizures at 300 mg/kg, ip after 0.5 hrs; format: functional, organism-based; design: dose 300 mg/kg
Mus musculus [7] = test: Anticonvulsant activity in Kunming mouse assessed as protection against subcutaneous pentylenetetrazole-induced seizures at 100 mg/kg, ip after 0.5 hrs; format: functional, organism-based; design: dose 100 mg/kg; outline: as §1
Mus musculus [8] = test: Anticonvulsant activity in Kunming mouse assessed as protection against maximal electroshock-induced seizures at 100 mg/kg, ip after 4 hrs; format: functional, organism-based; design: dose 100 mg/kg
Mus musculus [9] = test: Anticonvulsant activity in Kunming mouse assessed as protection against subcutaneous pentylenetetrazole-induced seizures at 30 mg/kg, ip after 0.5 hrs; format: functional, organism-based; design: dose 30 mg/kg; outline: as §1
Mus musculus [10] = test: Neurotoxicity in Kunming mouse assessed as minimum motor impairment at 300 mg/kg, ip after 0.5 hrs by rotarod test; format: toxicity, organism-based; design: dose 300 mg/kg, route intraperitoneal; settings: in vivo; outline: as §2
Mus musculus [11] = test: Neurotoxicity in Kunming mouse assessed as minimum motor impairment at 30 mg/kg, ip after 4 hrs by rotarod test; format: toxicity, organism-based; design: dose 30 mg/kg, route intraperitoneal; settings: in vivo; outline: as §2
Mus musculus [12] = test: Neurotoxicity in Kunming mouse assessed as minimum motor impairment at 100 mg/kg, ip after 4 hrs by rotarod test; format: toxicity, organism-based; design: dose 100 mg/kg, route intraperitoneal; settings: in vivo; outline: as §2
Mus musculus [13] = test: Anticonvulsant activity in Kunming mouse assessed as protection against subcutaneous pentylenetetrazole-induced seizures at 300 mg/kg, ip after 0.5 hrs; format: functional, organism-based; design: dose 300 mg/kg; outline: as §1
Mus musculus [14] = test: Anticonvulsant activity in Kunming mouse assessed as protection against subcutaneous pentylenetetrazole-induced seizures at 300 mg/kg, ip after 4 hrs; format: functional, organism-based; design: dose 300 mg/kg; outline: as §1
Mus musculus [15] = test: Neurotoxicity in Kunming mouse assessed as minimum motor impairment at 300 mg/kg, ip after 4 hrs by rotarod test; format: toxicity, organism-based; design: dose 300 mg/kg, route intraperitoneal; settings: in vivo; outline: as §2
Mus musculus [16] = test: Anticonvulsant activity in Kunming mouse assessed as protection against subcutaneous pentylenetetrazole-induced seizures at 100 mg/kg, ip after 4 hrs; format: functional, organism-based; design: dose 100 mg/kg; outline: as §1
Rattus norvegicus [17] = test: Anticonvulsant activity in Kunming rat assessed as protection against maximal electroshock-induced seizures at 30 mg/kg, po after 0.5 hrs; format: functional
Outline: (§3)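 Male Kunming rats (250 ± 5.0 g) were dosed orally at 30 mg/kg, four rats per compound. Seizures were induced by a 150-mA corneal current for 0.2 s at 0.25, 0.5, 1, 2 and 4 h after dosing. Readout was the number of rats out of four protected against hindlimb tonic extension.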

Rattus norvegicus [18] = test: Anticonvulsant activity in Kunming rat assessed as protection against maximal electroshock-induced seizures at 30 mg/kg, po after 1 hr; format: functional; outline: as §3
Rattus norvegicus [19] = test: Neurotoxicity in Kunming rat assessed as minimum motor impairment at 30 mg/kg, po after 0.5 hrs by rotarod test; format: functional, organism-based; design: dose 30 mg/kg
Outline: (§4)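 Rotorod neurotoxicity in male Kunming rats (250 ± 5.0 g) given 30 mg/kg po, four rats per compound. Motor impairment was assessed at 0.25, 0.5, 1, 2 and 4 h after oral administration.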

Rattus norvegicus [20] = test: Neurotoxicity in Kunming rat assessed as minimum motor impairment at 30 mg/kg, po after 1 hr by rotarod test; format: functional, organism-based; design: dose 30 mg/kg; outline: as §4
Rattus norvegicus [21] = test: Anticonvulsant activity in Kunming rat assessed as protection against maximal electroshock-induced seizures at 30 mg/kg, po after 2 hrs; format: functional; outline: as §3
Rattus norvegicus [22] = test: Anticonvulsant activity in Kunming rat assessed as protection against maximal electroshock-induced seizures at 30 mg/kg, po after 0.25 hrs; format: functional; outline: as §3
Rattus norvegicus [23] = test: Neurotoxicity in Kunming rat assessed as minimum motor impairment at 30 mg/kg, po after 0.25 hrs by rotarod test; format: toxicity, organism-based; design: dose 30 mg/kg, route oral; settings: in vivo; outline: as §4
Mus musculus [24] = test: Neurotoxicity in Kunming mouse assessed as minimum motor impairment at 100 mg/kg, ip after 0.5 hrs by rotarod test; format: toxicity, organism-based; design: dose 100 mg/kg, route intraperitoneal; settings: in vivo; outline: as §2
Rattus norvegicus [25] = test: Neurotoxicity in Kunming rat assessed as minimum motor impairment at 30 mg/kg, po after 2 hrs by rotarod test; format: functional, organism-based; design: dose 30 mg/kg; outline: as §4
Rattus norvegicus [26] = test: Neurotoxicity in Kunming rat assessed as minimum motor impairment at 30 mg/kg, po after 4 hrs by rotarod test; format: functional, organism-based; design: dose 30 mg/kg; outline: as §4
Rattus norvegicus [27] = test: Anticonvulsant activity in Kunming rat assessed as protection against maximal electroshock-induced seizures at 30 mg/kg, po after 4 hrs; format: functional; outline: as §3
Mus musculus [28] = test: Anticonvulsant activity in Kunming mouse assessed as protection against maximal electroshock-induced seizures at 100 mg/kg, ip after 0.5 hrs; format: functional, organism-based; design: dose 100 mg/kg
Rattus norvegicus [29] = test: Anticonvulsant activity in Kunming rat assessed as protection against subcutaneous pentylenetetrazole-induced seizures at 30 mg/kg, po after 1 hr; format: functional

| Structure (SMILES) | Activity (Mus musculus [1]) | Activity (Mus musculus [2]) | Activity (Mus musculus [3]) | Activity (Mus musculus [4]) | Activity (Mus musculus [5]) | Activity (Mus musculus [6]) | Activity (Mus musculus [7]) | Activity (Mus musculus [8]) | Activity (Mus musculus [9]) | Activity (Mus musculus [10]) | Activity (Mus musculus [11]) | Activity (Mus musculus [12]) | Activity (Mus musculus [13]) | Activity (Mus musculus [14]) | Activity (Mus musculus [15]) | Activity (Mus musculus [16]) | Activity (Rattus norvegicus [19]) | Activity (Rattus norvegicus [20]) | Activity (Rattus norvegicus [23]) | Activity (Mus musculus [24]) | also measured |
| --- | --- | --- | --- | --- | --- | --- | --- | --- | --- | --- | --- | --- | --- | --- | --- | --- | --- | --- | --- | --- | --- |
| CN1C(=O)NC2(CC2c2ccccc2Cl)C1=O (stereo unspecified) | inactive | inactive | Non-toxic | inactive | inactive | Active | inactive | inactive | inactive | Toxic | Non-toxic | Non-toxic | inactive | inactive | Toxic | inactive | – | – | – | – | – |
| CN1C(=O)NC2(CC2c2ccccc2)C1=O (stereo unspecified) | Active | inactive | Non-toxic | – | – | – | inactive | – | inactive | Toxic | Non-toxic | Non-toxic | inactive | inactive | – | inactive | Not toxic | Not toxic | Non-toxic | Non-toxic | Activity (Rattus norvegicus [17]): 25%; Activity (Rattus norvegicus [18]): inactive; Activity (Rattus norvegicus [21]): inactive; Activity (Rattus norvegicus [22]): inactive; Activity (Rattus norvegicus [25]): Not toxic; Activity (Rattus norvegicus [26]): Not toxic; Activity (Rattus norvegicus [27]): inactive |
| COc1ccc(C2CC23NC(=O)N(C)C3=O)cc1 (stereo unspecified) | inactive | inactive | Non-toxic | Active | inactive | Active | inactive | inactive | inactive | Non-toxic | Non-toxic | Non-toxic | – | inactive | Non-toxic | inactive | – | – | – | Non-toxic | – |
| CN1C(=O)NC2(CC2c2ccc(Br)cc2)C1=O (stereo unspecified) | inactive | inactive | Non-toxic | Active | inactive | Active | inactive | inactive | inactive | Non-toxic | Non-toxic | Non-toxic | inactive | inactive | – | inactive | – | – | – | – | Activity (Mus musculus [28]): inactive |
| CN1C(=O)NC2(CC2c2ccc(F)cc2)C1=O (stereo unspecified) | Active | inactive | Non-toxic | Active | – | – | Active | Active | Active | Non-toxic | Non-toxic | Non-toxic | Active | – | Non-toxic | – | Not toxic | Not toxic | Non-toxic | Non-toxic | Activity (Rattus norvegicus [17]): 25%; Activity (Rattus norvegicus [18]): inactive; Activity (Rattus norvegicus [29]): 25%; Activity (Rattus norvegicus [21]): 25%; Activity (Rattus norvegicus [22]): inactive; Activity (Rattus norvegicus [25]): Not toxic; Activity (Rattus norvegicus [26]): Not toxic; Activity (Rattus norvegicus [27]): inactive |
| CCCCC1CC12NC(=O)N(C)C2=O (stereo unspecified) | Active | inactive | Non-toxic | – | – | – | – | – | Active | Non-toxic | Non-toxic | Non-toxic | – | – | Non-toxic | inactive | Not toxic | Not toxic | Non-toxic | Non-toxic | Activity (Rattus norvegicus [17]): inactive; Activity (Rattus norvegicus [18]): 50%; Activity (Rattus norvegicus [21]): inactive; Activity (Rattus norvegicus [22]): 25%; Activity (Rattus norvegicus [25]): Not toxic; Activity (Rattus norvegicus [26]): Not toxic; Activity (Rattus norvegicus [27]): inactive |
| COc1ccc(C2CC23NC(=O)N(C)C3=O)c(OC)c1OC (stereo unspecified) | inactive | inactive | Non-toxic | Active | inactive | – | – | inactive | inactive | Non-toxic | Non-toxic | Non-toxic | – | – | Non-toxic | – | Not toxic | Not toxic | Non-toxic | Non-toxic | Activity (Rattus norvegicus [29]): inactive; Activity (Rattus norvegicus [25]): Not toxic; Activity (Rattus norvegicus [26]): Not toxic |
| CN1C(=O)NC2(CC2c2ccco2)C1=O (stereo unspecified) | inactive | inactive | Toxic | inactive | inactive | Active | inactive | inactive | inactive | – | Non-toxic | – | inactive | inactive | – | inactive | – | – | – | – | Activity (Mus musculus [28]): inactive |
